Published values gathered from unrelated publications.
Sample: Caco-2

Compound | concentration | time | pH | endpoint | result
COc1ccc2c(c1)[C@]13CCCC[C@@H]1[C@H](C2)N(C)CC3 | 10 µM |  | pH 6.5 | Papp B→A | 69.6 ×10⁻⁶ cm/s
NC[C@H]1O[C@@H](O[C@@H]([C@H](NCCCC(=O)NCc2ccc(N3CCC(Oc4ccc(OC(F)(F)F)cc4)CC3)cc2)C(N)=O)[C@H]2O[C@@H](n3ccc(=O)[nH]c3=O)C(O)C2O)[C@H](O)[C@@H]1O (stereo partly shown) |  |  |  | Papp | < 1 ×10⁻⁶ cm/s
N=c1c2c(-c3ccccc3)c(-c3ccccc3)n(Cc3ccccc3)c2ncn1[C@H]1CC[C@H](O)CC1 | 3 µM | 2 h | pH 7.4 | Papp A→B | 0.2 ×10⁻⁶ cm/s
COc1cc2c(c(OC)c1OC)-c1ccc(OC)c(=O)cc1[C@@H](NC(C)=O)CC2 |  |  |  | Papp A→B | 0.2 ×10⁻⁶ cm/s
C/N=c1\nc(-c2ccccc2)n(-c2ccccc2)s1 | 20 µM | 95 min |  | Papp A→B | 38.9 ×10⁻⁶ cm/s
COC(=O)N[C@H](C(=O)NN(CCC[C@@]1(Cc2ccccc2)C(=O)N([C@H]2c3ccccc3C[C@H]2O)C[C@H]1O)Cc1ccc(Br)cc1)C(C)(C)C | 10 µM | 1 h | pH 7.4 | Papp A→B | > 20 ×10⁻⁶ cm/s
O=C(CCCN1CCC2(CC1)C(=O)NCN2c1ccccc1)N(CC1CCCCC1)c1ccccc1 |  |  |  | Papp A→B | 2.83 ×10⁻⁶ cm/s
CC[C@@]1(O)C(=O)OCc2c1cc1n(c2=O)Cc2cc3ccccc3nc2-1 | 100 µM | 105 min |  | Papp A→B | 36 ×10⁻⁶ cm/s
C[C@]12C[C@@H](O)[C@H]3[C@@H](CC[C@]4(O)C[C@@H](O)C[C@@H](O)[C@]34CO)[C@@]1(O)CC[C@@H]2c1cn(Cc2ccccc2)nn1 |  | 1 h | pH 6.5 | Papp A→B | 0.19 ×10⁻⁶ cm/s
C[C@H]1O[C@@H](O[C@H]2[C@@H](O)C[C@H](O[C@H]3[C@@H](O)C[C@H](O[C@H]4CC[C@@]5(C)[C@H](CC[C@@H]6[C@@H]5C[C@@H](O)[C@]5(C)[C@@H](C7=CC(=O)OC7)CC[C@]65O)C4)O[C@@H]3C)O[C@@H]2C)C[C@H](O)[C@@H]1O | 10 µM | 1 h | pH 7.4 | Papp A→B | 4.28 ×10⁻⁶ cm/s
